In ChEMBL document CHEMBL1649395, “Synthesis and antibacterial activity of novel ketolides with 11,12-sulfur contained aryl alkyl side chains” (2011):
Values after ≈ are worked out from the molar mass of the structure shown.

What was measured:
Assay type in all cases: functional
[1] = tested on: Staphylococcus epidermidis; assay: Antibacterial activity against methicillin-susceptible Staphylococcus epidermidis 07T202 by broth microdilution method
Outline: (§1)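 Strains were ATCC reference strains or clinical isolates from China's national antimicrobial resistance surveillance network (MOHNARIN). In vitro activity was measured by broth microdilution following NCCLS recommendations. Results are reported as minimum inhibitory concentration (MIC) in mg/L.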

Staphylococcus aureus [2] = assay: Antibacterial activity against methicillin-susceptible Staphylococcus aureus ATCC 29213 by broth microdilution method; outline: as §1
Haemophilus influenzae [3] = assay: Antibacterial activity against erythromycin-susceptible Haemophilus influenzae 07O114 by broth microdilution method; outline: as §1
Streptococcus pyogenes [4] = assay: Antibacterial activity against erythromycin-resistant Streptococcus pyogenes 03-233 by broth microdilution method
Outline: (§2)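 Clinical isolates were supplied by China's Ministry of Health National Antimicrobial Resistance Investigation Net (MOHNARIN). Activity was reported as minimum inhibitory concentration (MIC), determined by broth microdilution following NCCLS recommendations.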

[5] = tested on: Staphylococcus epidermidis; assay: Antibacterial activity against methicillin-resistant Staphylococcus epidermidis 07R066 by broth microdilution method; outline: as §2
Streptococcus pneumoniae [6] = assay: Antibacterial activity against erythromycin-susceptible Streptococcus pneumoniae ATCC 49619 by broth microdilution method; outline: as §1
Streptococcus pyogenes [7] = assay: Antibacterial activity against erythromycin-resistant Streptococcus pyogenes 01-533 by broth microdilution method; outline: as §2
Haemophilus influenzae [8] = assay: Antibacterial activity against erythromycin-susceptible Haemophilus influenzae 07O339 by broth microdilution method; outline: as §1
Streptococcus pneumoniae [9] = assay: Antibacterial activity against erythromycin-resistant Streptococcus pneumoniae 07D201 by broth microdilution method; outline: as §2
Streptococcus pneumoniae [10] = assay: Antibacterial activity against erythromycin-susceptible Streptococcus pneumoniae 07H252 by broth microdilution method; outline: as §1
Haemophilus influenzae [11] = assay: Antibacterial activity against erythromycin-susceptible Haemophilus influenzae 07O394 by broth microdilution method; outline: as §1
Staphylococcus aureus [12] = assay: Antibacterial activity against methicillin-susceptible Staphylococcus aureus ANS46 by broth microdilution method; outline: as §1
Streptococcus pyogenes [13] = assay: Antibacterial activity against erythromycin-susceptible Streptococcus pyogenes 07U086 by broth microdilution method; outline: as §1
Streptococcus pneumoniae [14] = assay: Antibacterial activity against erythromycin-resistant Streptococcus pneumoniae 07P390 by broth microdilution method; outline: as §2
[15] = tested on: Staphylococcus epidermidis; assay: Antibacterial activity against methicillin-susceptible Staphylococcus epidermidis 07C134 by broth microdilution method; outline: as §2
Haemophilus influenzae [16] = assay: Antibacterial activity against erythromycin-susceptible Haemophilus influenzae ATCC 49247 by broth microdilution method; outline: as §1
[17] = tested on: Staphylococcus epidermidis; assay: Antibacterial activity against methicillin-resistant Staphylococcus epidermidis 07A066 by broth microdilution method; outline: as §2
Streptococcus pyogenes [18] = assay: Antibacterial activity against erythromycin-susceptible Streptococcus pyogenes 07U084 by broth microdilution method; outline: as §1

Row | Compound | MIC [1] | MIC (Staphylococcus aureus [2]) | MIC (Haemophilus influenzae [3]) | MIC (Streptococcus pyogenes [4]) | MIC [5] | MIC (Streptococcus pneumoniae [6]) | MIC (Streptococcus pyogenes [7]) | MIC (Haemophilus influenzae [8]) | MIC (Streptococcus pneumoniae [9]) | MIC (Streptococcus pneumoniae [10]) | MIC (Haemophilus influenzae [11]) | MIC (Staphylococcus aureus [12]) | MIC (Streptococcus pyogenes [13]) | MIC (Streptococcus pneumoniae [14]) | MIC [15] | MIC (Haemophilus influenzae [16]) | MIC [17] | MIC (Streptococcus pyogenes [18])
1 | CC[C@H]1OC(=O)[C@H](C)C(=O)[C@H](C)[C@@H](O[C@@H]2O[C@H](C)C[C@H](N(C)C)[C@H]2O)[C@@](C)(OC)C[C@@H](C)C(=O)[C@H](C)[C@H]2N(CCCSc3nc(C)cc(C)n3)C(=O)O[C@]12C | > 32 µg/mL | 0.5 µg/mL (≈ 0.63 µM) | 8 µg/mL (≈ 10.1 µM) | > 32 µg/mL | 0.5 µg/mL (≈ 0.63 µM) | 0.062 µg/mL (≈ 0.0782 µM) | 2 µg/mL (≈ 2.52 µM) | 4 µg/mL (≈ 5.04 µM) | > 32 µg/mL | 2 µg/mL (≈ 2.52 µM) | 8 µg/mL (≈ 10.1 µM) | > 32 µg/mL | 0.125 µg/mL (≈ 0.158 µM) | 1 µg/mL (≈ 1.26 µM) | 0.5 µg/mL (≈ 0.63 µM) | 4 µg/mL (≈ 5.04 µM) | 0.5 µg/mL (≈ 0.63 µM) | 0.125 µg/mL (≈ 0.158 µM)
2 | CC[C@H]1OC(=O)[C@H](C)C(=O)[C@H](C)[C@@H](O[C@@H]2O[C@H](C)C[C@H](N(C)C)[C@H]2O)[C@@](C)(OC)C[C@@H](C)C(=O)[C@H](C)[C@H]2N(CCCSc3ccoc3C)C(=O)O[C@]12C | > 16 µg/mL | 0.25 µg/mL (≈ 0.326 µM) | 8 µg/mL (≈ 10.4 µM) | > 16 µg/mL | 0.25 µg/mL (≈ 0.326 µM) | 0.031 µg/mL (≈ 0.0404 µM) | 0.5 µg/mL (≈ 0.652 µM) | 16 µg/mL (≈ 20.9 µM) | > 16 µg/mL | 1 µg/mL (≈ 1.3 µM) | 16 µg/mL (≈ 20.9 µM) | > 16 µg/mL | 0.125 µg/mL (≈ 0.163 µM) | 0.25 µg/mL (≈ 0.326 µM) | 0.25 µg/mL (≈ 0.326 µM) | 16 µg/mL (≈ 20.9 µM) | 0.25 µg/mL (≈ 0.326 µM) | 0.125 µg/mL (≈ 0.163 µM)
3 | CC[C@H]1OC(=O)[C@H](C)[C@@H](O[C@H]2C[C@@](C)(OC)[C@@H](O)[C@H](C)O2)[C@H](C)[C@@H](O[C@@H]2O[C@H](C)C[C@H](N(C)C)[C@H]2O)[C@](C)(OC)C[C@@H](C)C(=O)[C@H](C)[C@@H](O)[C@]1(C)O [CLARITHROMYCIN] | > 32 µg/mL | 0.25 µg/mL (≈ 0.334 µM) | 4 µg/mL (≈ 5.35 µM) | > 32 µg/mL | 0.125 µg/mL (≈ 0.167 µM) | 0.031 µg/mL (≈ 0.0414 µM) | 2 µg/mL (≈ 2.67 µM) | 8 µg/mL (≈ 10.7 µM) | > 32 µg/mL | 0.062 µg/mL (≈ 0.0829 µM) | 8 µg/mL (≈ 10.7 µM) | > 32 µg/mL | 0.031 µg/mL (≈ 0.0414 µM) | 2 µg/mL (≈ 2.67 µM) | 0.25 µg/mL (≈ 0.334 µM) | 4 µg/mL (≈ 5.35 µM) | 8 µg/mL (≈ 10.7 µM) | 0.031 µg/mL (≈ 0.0414 µM)
4 | CC[C@H]1OC(=O)[C@H](C)C(=O)[C@H](C)[C@@H](O[C@@H]2O[C@H](C)C[C@H](N(C)C)[C@H]2O)[C@](C)(OC)C[C@@H](C)C(=O)[C@H](C)[C@H]2N(CCCCn3cnc(-c4cccnc4)c3)C(=O)O[C@]12C [TELITHROMYCIN] | > 16 µg/mL | 0.125 µg/mL (≈ 0.154 µM) | 4 µg/mL (≈ 4.93 µM) | 2 µg/mL (≈ 2.46 µM) | 0.125 µg/mL (≈ 0.154 µM) | 0.031 µg/mL (≈ 0.0382 µM) | 0.25 µg/mL (≈ 0.308 µM) | 4 µg/mL (≈ 4.93 µM) | 1 µg/mL (≈ 1.23 µM) | 0.062 µg/mL (≈ 0.0764 µM) | 4 µg/mL (≈ 4.93 µM) | > 16 µg/mL | 0.062 µg/mL (≈ 0.0764 µM) | 0.031 µg/mL (≈ 0.0382 µM) | 0.125 µg/mL (≈ 0.154 µM) | 4 µg/mL (≈ 4.93 µM) | 0.125 µg/mL (≈ 0.154 µM) | 0.062 µg/mL (≈ 0.0764 µM)
5 | CC[C@H]1OC(=O)[C@H](C)C(=O)[C@H](C)[C@@H](O[C@@H]2O[C@H](C)C[C@H](N(C)C)[C@H]2O)[C@@](C)(OC)C[C@@H](C)C(=O)/C(C)=C/[C@]1(C)OC(=O)NCCCSc1nc2ccccc2o1 | > 16 µg/mL | 4 µg/mL (≈ 4.98 µM) | > 16 µg/mL | > 16 µg/mL | 4 µg/mL (≈ 4.98 µM) | 2 µg/mL (≈ 2.49 µM) | > 16 µg/mL | > 16 µg/mL | > 16 µg/mL | 16 µg/mL (≈ 19.9 µM) | > 16 µg/mL | > 16 µg/mL | 2 µg/mL (≈ 2.49 µM) | > 16 µg/mL | 4 µg/mL (≈ 4.98 µM) | > 16 µg/mL | 4 µg/mL (≈ 4.98 µM) | 2 µg/mL (≈ 2.49 µM)
6 | CC[C@H]1OC(=O)[C@H](C)C(=O)[C@H](C)[C@@H](O[C@@H]2O[C@H](C)C[C@H](N(C)C)[C@H]2O)[C@@](C)(OC)C[C@@H](C)C(=O)[C@H](C)[C@H]2N(CCCSc3nncs3)C(=O)O[C@]12C | > 16 µg/mL | 0.25 µg/mL (≈ 0.324 µM) | 2 µg/mL (≈ 2.59 µM) | > 16 µg/mL | 0.5 µg/mL (≈ 0.648 µM) | ≤ 0.016 µg/mL | 1 µg/mL (≈ 1.3 µM) | 2 µg/mL (≈ 2.59 µM) | > 16 µg/mL | 2 µg/mL (≈ 2.59 µM) | 2 µg/mL (≈ 2.59 µM) | > 16 µg/mL | 0.062 µg/mL (≈ 0.0804 µM) | 0.5 µg/mL (≈ 0.648 µM) | 0.25 µg/mL (≈ 0.324 µM) | 2 µg/mL (≈ 2.59 µM) | 0.25 µg/mL (≈ 0.324 µM) | 0.062 µg/mL (≈ 0.0804 µM)
7 | CC[C@H]1OC(=O)[C@H](C)C(=O)[C@H](C)[C@@H](O[C@@H]2O[C@H](C)C[C@H](N(C)C)[C@H]2O)[C@@](C)(OC)C[C@@H](C)C(=O)[C@H](C)[C@H]2N(CCCSc3nnc(C)s3)C(=O)O[C@]12C | > 32 µg/mL | 0.25 µg/mL (≈ 0.318 µM) | 2 µg/mL (≈ 2.55 µM) | > 32 µg/mL | 2 µg/mL (≈ 2.55 µM) | ≤ 0.016 µg/mL | 1 µg/mL (≈ 1.27 µM) | 2 µg/mL (≈ 2.55 µM) | 16 µg/mL (≈ 20.4 µM) | ≤ 0.016 µg/mL | 2 µg/mL (≈ 2.55 µM) | > 32 µg/mL | 0.031 µg/mL (≈ 0.0395 µM) | 0.125 µg/mL (≈ 0.159 µM) | 0.125 µg/mL (≈ 0.159 µM) | 2 µg/mL (≈ 2.55 µM) | 0.125 µg/mL (≈ 0.159 µM) | ≤ 0.016 µg/mL
8 | CC[C@H]1OC(=O)[C@H](C)C(=O)[C@H](C)[C@@H](O[C@@H]2O[C@H](C)C[C@H](N(C)C)[C@H]2O)[C@@](C)(OC)C[C@@H](C)C(=O)[C@H](C)[C@H]2N(CCCSc3nccc(C)n3)C(=O)O[C@]12C | > 32 µg/mL | 0.5 µg/mL (≈ 0.642 µM) | 8 µg/mL (≈ 10.3 µM) | 2 µg/mL (≈ 2.57 µM) | 0.25 µg/mL (≈ 0.321 µM) | 0.062 µg/mL (≈ 0.0796 µM) | 2 µg/mL (≈ 2.57 µM) | 8 µg/mL (≈ 10.3 µM) | > 32 µg/mL | 8 µg/mL (≈ 10.3 µM) | 8 µg/mL (≈ 10.3 µM) | > 32 µg/mL | 0.125 µg/mL (≈ 0.16 µM) | 0.25 µg/mL (≈ 0.321 µM) | 0.25 µg/mL (≈ 0.321 µM) | 8 µg/mL (≈ 10.3 µM) | 0.5 µg/mL (≈ 0.642 µM) | 0.125 µg/mL (≈ 0.16 µM)
